Laboratory results taken from ChEMBL document CHEMBL3763103, “Synthesis and evaluation of vitamin D receptor-mediated activities of cholesterol and vitamin D metabolites” (Eur J Med Chem, 2016).
Calls of active or inactive are those of the source. The calls are words filed in the database; no cut-off is given here.

Experiments:
[1] = Cytotoxicity against HEK293T cells assessed as reduction in cell viability after 18 hrs by CellTiter-Glo luminescence assay; type: cell-based, HEK-293T; details: human, read-out: LD50
Vitamin D3 receptor [2] = target: T1, Vitamin D3 receptor (Homo sapiens, UniProt P11473); test: Antagonist activity against VDR-LBD (unknown origin) expressed in Escherichia coli assessed as inhibition of VDR agonist LG190178-induced SRC2-3 coactivator peptide recruitment after 30 mins by fluorescence polarization assay
T1 sequence (P11473 whole entry): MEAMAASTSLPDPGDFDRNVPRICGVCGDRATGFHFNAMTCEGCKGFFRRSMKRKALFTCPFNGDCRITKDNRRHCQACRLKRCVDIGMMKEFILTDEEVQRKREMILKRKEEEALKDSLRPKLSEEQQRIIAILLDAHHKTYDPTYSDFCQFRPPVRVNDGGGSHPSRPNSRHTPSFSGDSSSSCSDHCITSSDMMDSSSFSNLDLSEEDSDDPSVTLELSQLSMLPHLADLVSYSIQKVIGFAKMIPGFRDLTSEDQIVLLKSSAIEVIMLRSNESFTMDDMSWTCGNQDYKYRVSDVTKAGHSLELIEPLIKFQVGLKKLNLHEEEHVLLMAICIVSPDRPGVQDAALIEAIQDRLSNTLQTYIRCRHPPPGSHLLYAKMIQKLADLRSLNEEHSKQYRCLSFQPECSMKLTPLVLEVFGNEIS

Vitamin D3 receptor [3] = target: T1, Vitamin D3 receptor; test: Agonist activity at VP16 tagged-VDR-LBD (unknown origin) expressed in HEK293T cells assessed as SRC1 coactivator peptide recruitment after 16 hrs by luciferase reporter gene based two hybrid assay; type: cell-based, HEK-293T
Vitamin D3 receptor [4] = target: T1, Vitamin D3 receptor; test: Agonist activity at VDR-LBD (unknown origin) expressed in Escherichia coli assessed as SRC2-3 coactivator peptide recruitment after 30 mins by fluorescence polarization assay
Vitamin D3 receptor [5] = target: T1, Vitamin D3 receptor; test: Antagonist activity against VP16 tagged-VDR-LBD (unknown origin) expressed in HEK293T cells assessed as inhibition of 1,25-dihydroxyvitamin D3-induced SRC1 coactivator peptide recruitment after 16 hrs by luciferase reporter gene based two hybrid assay; type: cell-based, HEK-293T
[6] = target: T2, Vitamin D3 receptor (Homo sapiens) (UniProt P11473); test: Agonist activity at VP16 tagged-VDR-LBD (unknown origin) expressed in HEK293T cells assessed as SRC1 coactivator peptide recruitment after 16 hrs by luciferase reporter gene based two hybrid assay relative to 1,25-dihydroxyvitamin D3; type: cell-based; details: HEK-293T
T2 sequence (whole entry): T1 sequence (P11473 whole entry)
In short: (§1)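 HEK293T cells were lipid-transfected with VP16-VDR-LBD, SRC1-GAL4 and 4×UAS luciferase reporter plasmids for 16 h. Cells were then plated at 15,000/well on matrigel in phenol-red-free DMEM with 2% charcoal-treated FBS. Three experiments in quadruplicate; nonlinear regression.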

Vitamin D3 receptor [7] = target: T1, Vitamin D3 receptor; test: Agonist activity at human VP16 tagged-VDR-LBD after 16 hrs by luciferase reporter gene based transcription assay
In short: as §1, with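 “hVDR-Gal4” for “VP16-VDR-LBD, SRC1-GAL4”, “FBS. Compounds (1:3 serial dilution, max final 150 µM) were added after 4 h and incubated 16 h at 37°C; readout by Bright-Glo luminescence. […]” for “FBS.”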

[8] = target: T2, Vitamin D3 receptor (Homo sapiens); test: Agonist activity at VDR-LBD in human DU145 cells assessed as CYP24A1 expression at 7.5 uM after 18 hrs by qRT-PCR method relative to 1alpha,25-dihydroxyvitamin D3; type: cell-based; details: DU-145
In short: (§2)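 Non-transfected DU145 cells were grown in DMEM with 10% heat-inactivated FBS and plated on matrigel-coated 6-well plates overnight at 37°C. Total RNA was isolated and CYP24A1 fold change was measured by real-time RT-PCR (Ct method). Experiments were run in triplicate; significance by Dunnett ANOVA.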

[9] = target: T2, Vitamin D3 receptor (Homo sapiens); test: Agonist activity at human VP16 tagged-VDR-LBD after 16 hrs by luciferase reporter gene based transcription assay relative to 1,25-dihydroxyvitamin D3
In short: as §1, with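 “hVDR-Gal4” for “VP16-VDR-LBD, SRC1-GAL4”, “FBS. Compounds (1:3 serial dilution, max final 150 µM) were added after 4 h and incubated 16 h at 37°C; readout by Bright-Glo luminescence. […]” for “FBS.”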

[10] = target: T2, Vitamin D3 receptor (Homo sapiens); test: Agonist activity at VDR-LBD in human DU145 cells assessed as CYP24A1 expression at 7.5 uM in presence of 20 nM 1alpha,25-dihydroxyvitamin D3 after 18 hrs by qRT-PCR method; type: cell-based; details: DU-145
In short: as §2, with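 “37°C. […]” for “37°C.”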

Structure (SMILES) | CC50 at 18 h [1] | IC50 (Vitamin D3 receptor [2]) | EC50 (Vitamin D3 receptor [3]) | EC50 (Vitamin D3 receptor [4]) | IC50 (Vitamin D3 receptor [5]) | Efficacy [6] | EC50 (Vitamin D3 receptor [7]) | Activity [8] | Efficacy [9] | Activity [10]
CC(=O)O[C@@H]1CC[C@@]2(C)[C@H](CC[C@@H]3[C@@H]2CC[C@]2(C)[C@@H]([C@H](C)CCC(=O)O)CC[C@@H]32)C1 | > 50 µM | 11 µM | 1.49 µM | > 150 µM | > 50 µM |  |  |  |  | 
C[C@H](CCC(=O)O)[C@H]1CC[C@H]2[C@@H]3CC[C@@H]4C[C@H](O)CC[C@]4(C)[C@H]3CC[C@]12C [LITHOCHOLIC ACID] | 55.9 µM |  |  |  |  |  |  |  |  | 
C[C@H](CCC(=O)O)[C@H]1CC[C@H]2[C@@H]3CC[C@@H]4C[C@H](OS(=O)(=O)O)CC[C@]4(C)[C@H]3CC[C@]12C | > 150 µM | 23.3 µM | > 150 µM | > 150 µM | > 50 µM |  |  |  |  | 
C[C@H](CCC(=O)O)[C@H]1CC[C@H]2[C@@H]3[C@@H](O)C[C@@H]4C[C@H](O)CC[C@]4(C)[C@H]3CC[C@]12C [URSODIOL] | > 150 µM | > 150 µM | > 150 µM | > 150 µM | > 50 µM |  |  |  |  | 
C[C@H](CCC(=O)O)[C@H]1CC[C@H]2[C@@H]3C[C@H](O)[C@@H]4C[C@H](O)CC[C@]4(C)[C@H]3CC[C@]12C [HYODEOXYCHOLIC_ACID] | > 150 µM | > 150 µM | > 150 µM | > 150 µM | > 50 µM |  |  |  |  | 
C[C@H](CCC(=O)O)[C@H]1CC[C@H]2[C@@H]3CC[C@@H]4C[C@H](O)CC[C@]4(C)[C@H]3C[C@H](O)[C@]12C [DEOXYCHOLIC ACID] | > 150 µM | > 150 µM | > 150 µM | > 150 µM | > 50 µM |  |  |  |  | 
C[C@H](CCC(=O)O)[C@H]1CC[C@H]2[C@@H]3[C@H](O)C[C@@H]4C[C@H](O)CC[C@]4(C)[C@H]3CC[C@]12C [CHENODIOL] | > 150 µM | > 150 µM | > 150 µM | > 150 µM | > 50 µM |  |  |  |  | 
C[C@H](CCC(=O)NCC(=O)O)[C@H]1CC[C@H]2[C@@H]3CC[C@@H]4C[C@H](O)CC[C@]4(C)[C@H]3CC[C@]12C [LITHOGLYCOCHOLATE] | > 150 µM | 40.1 µM | > 150 µM | > 150 µM | > 50 µM |  |  |  |  | 
C[C@H](CCC(=O)O)[C@H]1CC[C@H]2[C@@H]3CC[C@@H]4C[C@H](O[C@@H]5O[C@H](C(=O)O)[C@@H](O)[C@H](O)[C@H]5O)CC[C@]4(C)[C@H]3CC[C@]12C | > 150 µM | 31.5 µM | 20.5 µM | > 50 µM | > 150 µM | 49% | 12.3 µM | inactive | 55% | 
C[C@H](CCC(=O)O[C@@H]1O[C@H](C(=O)O)[C@@H](O)[C@H](O)[C@H]1O)[C@H]1CC[C@H]2[C@@H]3CC[C@@H]4C[C@H](O)CC[C@]4(C)[C@H]3CC[C@]12C | > 150 µM | 2.86 µM | 6.52 µM | > 150 µM | > 150 µM | 29% | 21.3 µM | Active | 70% | Active
COC(=O)CC[C@@H](C)[C@H]1CC[C@H]2[C@@H]3CC[C@@H]4C[C@H](O)CC[C@]4(C)[C@H]3CC[C@]12C | 50.4 µM | > 150 µM | > 150 µM | > 150 µM | 15.1 µM |  |  |  |  | 
C=C1/C(=C\C=C2/CCC[C@]3(C)[C@@H]([C@H](C)CC(=O)O)CC[C@@H]23)C[C@@H](O)C[C@@H]1O | > 100 µM | 2.29 µM | 0.87 µM | > 100 µM | > 100 µM | 55% |  | Active |  | 
C[C@H](CCC(=O)NCCS(=O)(=O)O)[C@H]1CC[C@H]2[C@@H]3CC[C@@H]4C[C@H](O)CC[C@]4(C)[C@H]3CC[C@]12C [TAUROLITHOCHOLIC ACID] | > 150 µM | 14.5 µM | > 150 µM | > 150 µM | > 50 µM |  |  |  |  | 
